Source: ChEMBL document CHEMBL4190192, “Interaction of 7-Alkoxycoumarins with the Aryl Hydrocarbon Receptor” (J Nat Prod, 2017)

Experiments:
Assay type in all cases: cell-based; call rule not given here
[1] = target: T1, Aryl hydrocarbon receptor (Homo sapiens, UniProt P35869); assay: Antagonist activity at AhR (unknown origin) expressed in mouse H1L1.1c2 cells assessed as inhibition of FICZ-induced AhR activation at 1 to 100 uM after 8 to 10 hrs by luciferase reporter gene assay
T1 sequence (P35869 whole entry): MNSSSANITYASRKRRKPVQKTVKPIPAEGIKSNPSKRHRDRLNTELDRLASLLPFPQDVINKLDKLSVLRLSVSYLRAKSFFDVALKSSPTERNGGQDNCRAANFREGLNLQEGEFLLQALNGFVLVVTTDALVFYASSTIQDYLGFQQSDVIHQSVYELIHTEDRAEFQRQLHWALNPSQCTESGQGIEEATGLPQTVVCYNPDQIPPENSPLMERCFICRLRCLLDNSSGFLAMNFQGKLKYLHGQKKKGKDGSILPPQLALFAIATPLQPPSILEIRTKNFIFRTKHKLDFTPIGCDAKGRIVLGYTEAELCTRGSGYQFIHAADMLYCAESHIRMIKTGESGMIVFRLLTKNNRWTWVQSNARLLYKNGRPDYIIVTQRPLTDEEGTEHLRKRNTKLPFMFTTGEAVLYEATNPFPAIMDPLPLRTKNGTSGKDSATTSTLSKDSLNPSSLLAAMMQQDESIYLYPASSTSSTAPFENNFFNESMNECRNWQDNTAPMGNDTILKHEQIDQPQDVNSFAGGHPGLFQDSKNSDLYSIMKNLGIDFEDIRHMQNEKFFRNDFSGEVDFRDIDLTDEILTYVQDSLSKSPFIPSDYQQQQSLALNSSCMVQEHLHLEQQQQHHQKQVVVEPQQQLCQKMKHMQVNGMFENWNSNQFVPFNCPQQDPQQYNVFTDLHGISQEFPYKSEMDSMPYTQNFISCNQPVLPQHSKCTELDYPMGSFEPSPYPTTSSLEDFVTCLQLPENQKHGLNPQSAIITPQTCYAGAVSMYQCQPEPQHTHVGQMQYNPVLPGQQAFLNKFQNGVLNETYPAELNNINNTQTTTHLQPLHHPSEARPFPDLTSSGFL

[2] = target: T1, Aryl hydrocarbon receptor; assay: Agonist activity at AhR (unknown origin) expressed in mouse H1L1.1c2 cells at 1 to 100 uM after 8 to 10 hrs by luciferase reporter gene assay
In short: (§1)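 AhR luciferase reporter cells were grown and treated with compounds at three concentrations (1, 10 and 100 μM). The reference ligand FICZ was run at 1 μM. The read-out was luciferase activity. Data are given as mean ± SD, with significance at P < 0.05, < 0.01 and < 0.001.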

[3] = target: T1, Aryl hydrocarbon receptor; assay: Agonist activity at AhR (unknown origin) expressed in mouse H1L1.1c2 cells at 100 uM after 8 to 10 hrs by luciferase reporter gene assay
[4] = target: T1, Aryl hydrocarbon receptor; assay: Agonist activity at AhR (unknown origin) expressed in mouse H1L1.1c2 cells after 8 to 10 hrs by luciferase reporter gene assay; in short: as §1

SMILES | inhibition (INH) [1] | Activity [2] | Activity [3] | Activity [4]
COc1cc(/C=C/C(=O)O)ccc1OC/C=C(\C)CCC=C(C)C | Not Active | Not Active |  | 
CC(C)=CCC/C(C)=C/COc1ccc2ccc(=O)oc2c1 | Not Active | Not Active |  | 
CC(C)(C)COc1ccc2ccc(=O)oc2c1 | Not Active |  | Active | 
CC(C)CCOc1ccc2ccc(=O)oc2c1 | Not Active | Not Active |  | 
CCC#CCOc1ccc2ccc(=O)oc2c1 [7-(2-PENTYNYLOXY)COUMARIN] | Not Active |  | Active | 
C=CCOc1ccc2ccc(=O)oc2c1 [7-ALLYLOXYCOUMARIN] | Not Active | Not Active |  | 
CC(C)=CCOc1ccc2ccc(=O)oc2c1 [7-PRENYLOXYCOUMARIN] | Not Active |  |  | Dose-dependent effect
CCCOc1ccc2ccc(=O)oc2c1 [7-PROPOXYCOUMARIN] | Active | Not Active |  | 
C/C=C/COc1ccc2ccc(=O)oc2c1 [(E)-7-(2-BUTENYLOXY)COUMARIN] | Not Active |  | Active | 
COc1cc(/C=C/C(=O)O)ccc1OCC=C(C)C [BOROPINIC ACID] | Not Active |  |  | Dose-dependent effect
CCOc1ccc2ccc(=O)oc2c1 [ETHOXYCOUMARIN] | Not Active | Not Active |  | 
COc1ccc2ccc(=O)oc2c1 [HERNIARIN] | Not Active | Not Active |  | 
O=c1ccc2ccc(O)cc2o1 [UMBELLIFERONE] | Not Active | Not Active |  | 
